# In the library only some 2.9% were active in any assay of this set; here they are far more common.
# E-sel inducer: E-selectin induction on HUVECs; AID 686992; HUVEC E-selectin immunofluorescence imaging; normalized: neutral wells 0, TNF-alpha wells 100; 260,000 compounds, 0.37% hits; activation, % at 7.58 µM; P16581;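 active = mean E-selectin-positive cell signal at least 10% of the positive control, reached in at least 60% of replicates, without over 20% cell loss; inconclusive = no rule given, readout overlaps actives, possibly toxicity-flagged; inactive = the rest, including those meeting only one limit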
# Target sequence (P16581 whole entry, looked up): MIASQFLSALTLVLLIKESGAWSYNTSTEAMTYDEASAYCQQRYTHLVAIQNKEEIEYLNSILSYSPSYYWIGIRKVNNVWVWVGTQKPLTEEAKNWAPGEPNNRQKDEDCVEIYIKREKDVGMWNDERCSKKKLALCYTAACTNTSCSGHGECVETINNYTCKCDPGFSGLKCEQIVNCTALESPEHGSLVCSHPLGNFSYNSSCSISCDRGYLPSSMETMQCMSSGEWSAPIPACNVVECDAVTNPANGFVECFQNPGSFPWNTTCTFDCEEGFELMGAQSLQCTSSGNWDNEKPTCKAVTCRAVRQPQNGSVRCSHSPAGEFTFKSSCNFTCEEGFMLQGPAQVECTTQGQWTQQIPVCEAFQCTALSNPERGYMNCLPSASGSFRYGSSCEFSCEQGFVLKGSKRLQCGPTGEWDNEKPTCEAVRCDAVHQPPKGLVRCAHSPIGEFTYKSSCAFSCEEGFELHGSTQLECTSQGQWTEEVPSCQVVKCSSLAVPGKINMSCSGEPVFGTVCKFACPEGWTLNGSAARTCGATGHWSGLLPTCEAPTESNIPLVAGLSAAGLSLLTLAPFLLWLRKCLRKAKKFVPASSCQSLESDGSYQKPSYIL
#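 material = human umbilical vein endothelial cells (HUVEC), E-selectin induction | quantity = 3,000 cells/well | medium = EGM-2 growth medium on 0.1% gelatin-coated wells | technique = immunofluorescence imaging | read-out basis = % PE-positive cells | control set = TNF-alpha positive control, DMSO neutral control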
# SIRT5 inh: inhibitors of human sirtuin-5 desuccinylase | Q9NXA8 | Purified SirT5, succinyl-peptide AMC, trypsin-coupled fluorescence | 330,000 compounds, 1.1% hits | inhibition, % at 15 µM | AID 652115; in the data active = inhibition above about 15%; inconclusive = no clear call, values can overlap the other calls
# DENV2 CPE: inhibitors of DENV2 cytopathic effect; DENV2-infected cells, cytopathic effect rescue, plate reader; CPE inhibition, % at 9.99 µM; 350,000 compounds, 1.7% hits; AID 651640; in the data active = CPE inhibition above about 20%, passing the limit was not always enough; inconclusive = no clear call, values can overlap the other calls; tested in BHK-21 cells;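 also: 0% = median of neutral control wells and 100% = median of positive control wells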
# The depositor's hits bear a star; ? = inconclusive; / = no result given.
SMILES,E-sel inducer,SIRT5 inh,DENV2 CPE
CCc1ccc(NC(=O)c2sc3nc4n(c(=O)c3c2C)CCC4)cc1,/,-4,7
CC(C)NC(=O)N(C)C[C@H]1Oc2cc(C#Cc3ccccn3)ccc2S(=O)(=O)N([C@@H](C)CO)C[C@@H]1C,0,7,-8
CCCN1C[C@H](C)[C@H](OC)CN(C)C(=O)c2cc(NC(=O)Nc3ccccc3F)ccc2OC[C@H]1C,0,1,1
CC(=O)N/C(=C\c1ccccc1)C(=O)OCC(=O)c1ccccc1,/,-9,-1
C[C@H](CO)N1C[C@H](C)[C@H](CN(C)Cc2cccc(C(F)(F)F)c2)Oc2ncc(-c3ccc(F)cc3)cc2C1=O,1,18*,6
O=C(COC(=O)c1ccc(NC(=O)C2CC=CCC2C(=O)O)cc1)c1ccccc1 (configuration not stated),/,-1,68*
CC(C)C[C@@H](COc1ccccc1)N1CCN(CCc2ccccc2)CCC1=O,0,/,101*
CCOc1ccccc1NC(=O)COC(=O)c1ccccc1SCC(=O)N1CCCC1,0,0,-1
C[C@H](O)C#Cc1ccc([C@H]2[C@H]3CN(CC4CC4)CCCCN3[C@H]2CO)cc1,0,16*,1
COc1ccc(CN2C[C@H](C)[C@@H](OC)CN(C)C(=O)c3ccc(NC(=O)c4nc5ccccc5s4)cc3OC[C@H]2C)cc1,0,6,-1
COc1cccc(CCC(=O)N2CCC(n3nccc3NC(=O)CC(C)C)CC2)c1,39*,-1,3
C[C@@H]1CN([C@@H](C)CO)C(=O)Cc2cc(NC(=O)Cc3ccccc3)ccc2O[C@@H]1CN(C)Cc1ccc(C(F)(F)F)cc1,0,5,-4
O=C(c1ccc2c(c1)OCO2)N1CC[C@@H]2[C@H]1c1cc(-c3ccccc3)ccc1N[C@@H]2CO,0,2,?
C[C@H](CO)N1C[C@H](C)[C@H](CN(C)C(=O)Nc2ccc(F)cc2)Oc2c(NC(=O)C3CC3)cccc2C1=O,0,-3,35*
COc1ccc(C2/C(=C(/O)c3ccc(S(=O)(=O)N4CCOCC4)cc3)C(=O)C(=O)N2CCN2CCOCC2)cc1 (configuration not stated),0,1,-3
O=S(=O)(NC1CCN(Cc2ccc(OCCO)cc2)CC1)c1cc(Cl)ccc1Cl,/,0,16
COc1ccc(S(=O)(=O)Nc2ccc3c(c2)C(=O)N([C@@H](C)CO)C[C@@H](C)[C@@H](CN(C)S(=O)(=O)c2ccc(Cl)cc2)O3)cc1,-4,/,14
O=S1c2ccccc2Nc2ccccc21,0,25*,-21
COC(=O)[C@]12C[C@H](CC(=O)N3CCCCC3)C(=O)N(Cc3ccccc3)C1=C[C@H](C1CCCC1)O[C@@H]2C,0,/,1
C[C@H]1CN([C@@H](C)CO)S(=O)(=O)c2ccc(-c3ccc(F)cc3)cc2O[C@@H]1CN(C)C(=O)C1CCCCC1,1,12,52*
C[C@H](CO)N1C[C@H](C)[C@@H](CN(C)S(=O)(=O)c2ccc(Cl)cc2)Oc2c(NC(=O)NC3CCCCC3)cccc2C1=O,0,-2,21*
CN(Cc1ccc(Cl)c(Cl)c1)C(=O)c1ccccc1SCC(=O)N1CCCC1,-2,2,-4
CS(=O)(=O)N1C[C@@H](O)COC[C@H]2O[C@@H](CC(=O)NCc3ccc(-c4ccccc4)cc3)CC[C@@H]21,0,-2,-3
CCOCCn1c(COc2ccc(C)cc2)nc2ccccc21,0,/,/
C[C@@H]1CN([C@@H](C)CO)C(=O)Cc2cc(NC(=O)Nc3ccc(F)cc3)ccc2O[C@@H]1CN(C)S(C)(=O)=O,0,-1,-13
SMILES,E-sel inducer,SIRT5 inh,DENV2 CPE
Cc1ccc(S(=O)(=O)N(Cc2ccc(F)cc2)C(=O)N2CCN(C)CC2)cc1,1,-2,2
CNC(=O)c1cc(S(=O)(=O)NC2CCCCCC2)ccc1C,0,-2,5
CN(C)c1ccc2cc(S(=O)(=O)O)cc(O)c2c1,0,22*,1
CCN1C(=O)[C@@H]2[C@@H]3CN(S(=O)(=O)c4ccc(C)cc4)[C@@H](c4ccccc4F)[C@@H]3C(=O)C[C@@H]2C1=O,4,-2,21*
COc1ccc(C(=O)NCc2cccnc2)cc1S(=O)(=O)N1CCCc2ccccc21,0,0,-3
CCN(c1ccccc1)S(=O)(=O)c1ccc(OC)c(NC(=O)Cc2ccc(F)cc2)c1,0,61*,7
COc1ccc(N2C(=O)CC(N3CCN(c4ccccc4F)CC3)C2=O)cc1 (configuration not stated),/,-4,9
COc1ccc2c3c([nH]c2c1)[C@H](CO)N(C(C)=O)CC31CCN(C(=O)Nc2ccc(F)cc2)CC1,0,/,-3
CCN(CC)CCNC(=S)Nc1ccc(Cl)cc1,2,-3,-3
C[C@@H]1CN([C@@H](C)CO)C(=O)Cc2cc(NC(=O)Cc3ccccc3)ccc2O[C@H]1CN(C)Cc1ccc(C(F)(F)F)cc1,0,13,-7
COc1ccccc1C#Cc1cnc2c(c1)C(=O)N([C@H](C)CO)C[C@@H](C)[C@@H](CN(C)C)O2,1,6,-4
COc1ccc(NC(=O)C2CCN(S(=O)(=O)c3ccc4c(c3)NC(=O)C(C)S4)CC2)cc1 (configuration not stated),/,-1,-6
C[C@H]1CCCCO[C@H](CN(C)Cc2ccc(Cl)c(Cl)c2)[C@@H](C)CN([C@@H](C)CO)C(=O)c2cc(NS(=O)(=O)c3ccc(F)cc3)ccc2O1,0,15*,22*
COC(=O)CC1=C(C)C(=O)CC2C(C)(C)CCCC12C (configuration not stated),/,18*,/
COc1ccc(C(=O)NN2C(=S)N(c3ccc(OC)cc3)C(=O)C2CC(N)=O)cc1 (configuration not stated),0,0,9
Cc1nc2ccn(Cc3ccccc3)c(=O)c2cc1C(=O)N1CCN(c2ccccc2)CC1,/,-3,26*
COc1ccccc1/C=C/C(=O)OCC(=O)Nc1ccccc1Sc1ccccc1,0,18*,2
COc1ccc(NC(C)=O)cc1NC(C)c1nc2sc(C)c(C)c2c(=O)[nH]1 (configuration not stated),3,-5,0
O=C(c1ccncc1)c1ccc(NC(=O)c2cccs2)cc1,1,0,-1
CCCCCC(=O)NC1CCCCN(C)C1=O (configuration not stated),0,/,76*
C[C@H]1CN([C@@H](C)CO)C(=O)c2cc(-c3ccc(C#N)cc3)cnc2O[C@H]1CN(C)C(=O)Nc1ccc(F)cc1,1,6,7
Cc1n[nH]c(=O)c2c(NC(=O)CSc3nnc(C4CC4)n3C)oc(C)c12,/,0,39*
Cc1cc(Br)c(OCc2ccc(C(=O)N/N=C3\CC(=O)CC(C)(C)C3)cc2)c(Br)c1,/,-5,76*
OC(Cc1ccccc1)c1ncc(-c2ccc(Cl)cc2)[nH]1 (configuration not stated),0,-4,-8
O=C(CN1C(=O)NC2(CCCCC2)C1=O)Nc1cccc(S(=O)(=O)N2CCOCC2)c1,1,-1,-2
Cc1ccccc1-n1ncc2c1CC(C)(C)CC2NC(=O)c1ccncc1 (configuration not stated),-1,-1,-5
Cc1cc(C(=O)Nc2cccc3c2O[C@@H](CN(C)S(=O)(=O)c2ccccc2)[C@@H](C)CN([C@H](C)CO)C3=O)n(C)n1,0,7,-5
N#Cc1ccc(C(C(=O)NCc2ccccc2)n2c(=O)c(-c3cc4ccccc4[nH]3)nc3ccccc32)cc1 (configuration not stated),1,/,4

# From PubChem
